For data set [1], the system named is Jurkat. Description: Cytotoxicity against human Jurkat cells assessed as reduction of cell viability at 50 uM after 24 hrs by trypan blue exclusion assay. It counts as functional, cell-based. The method in brief: (§1)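 Trypan blue counting of proliferation (cells/mL) and viability. Exponential-phase cells were seeded at 200,000 cells/mL in RPMI 1640 with 10% heat-inactivated FCS at 37 °C and 5% CO2. They were treated from 50 mM DMSO stocks against DMSO-matched controls and read at 24, 48 and 72 h (PBMCs at 24 and 48 h).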

The test system of data set [2] is Jurkat. Put plainly: Cytotoxicity against human Jurkat cells assessed as growth inhibition at 10 uM after 48 hrs by trypan blue exclusion assay. It counts as functional, cell-based. An outline of the steps: as §1
Data set [3] is described as follows: Cell cycle arrest in human […] cells assessed as accumulation at G0/G1 phase at 25 uM measured at 24 hrs by propidium iodide staining-based flow cytometric analysis. It counts as functional. The method in brief:
(§2)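 Cells in exponential phase at 200,000 cells/mL in RPMI 1640 with 10% heat-inactivated FCS, 37 °C, 5% CO2, treated from DMSO stocks alongside DMSO vehicle controls. Cell cycle distribution was analysed at time points between 8 and 72 h.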
(In general: A flow cytometer gives signals particle by particle.)

Another data set relates to K652. Description: Cytotoxicity against human […] cells assessed as growth inhibition at 25 uM after 24 hrs by trypan blue exclusion assay. The data set is classed as functional, cell-based. An outline of the steps:
as §1

Data set [4] addresses T1, Nuclear factor NF-kappa-B complex (Homo sapiens) (UniProt Q00653+P19838+Q04206). Put plainly: Inhibition of NF-kappaB in human K562 cells assessed as reduction of TNF-alpha-induced CFLAR mRNA expression preincubated for 2 hrs followed by TNF-alpha challenge measured after 6 hrs by qRT-PCR analysis. It counts as cell-based. An outline of the steps:
(§3)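 K-562 cells given compound for 2 h, then cultured ± 20 ng/ml TNF-α for 6 h. Total RNA analysed by qRT-PCR with ICAM1- and CFLAR-specific primers, expressed as target/β-actin mRNA ratio; mean ± SD of 3 independent experiments.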
In general terms: Real-time PCR tracks product formation cycle by cycle.

In data set [5] the target is T2, Nuclear factor NF-kappa-B p105 subunit (Homo sapiens) (UniProt P19838).
T2 sequence (whole entry): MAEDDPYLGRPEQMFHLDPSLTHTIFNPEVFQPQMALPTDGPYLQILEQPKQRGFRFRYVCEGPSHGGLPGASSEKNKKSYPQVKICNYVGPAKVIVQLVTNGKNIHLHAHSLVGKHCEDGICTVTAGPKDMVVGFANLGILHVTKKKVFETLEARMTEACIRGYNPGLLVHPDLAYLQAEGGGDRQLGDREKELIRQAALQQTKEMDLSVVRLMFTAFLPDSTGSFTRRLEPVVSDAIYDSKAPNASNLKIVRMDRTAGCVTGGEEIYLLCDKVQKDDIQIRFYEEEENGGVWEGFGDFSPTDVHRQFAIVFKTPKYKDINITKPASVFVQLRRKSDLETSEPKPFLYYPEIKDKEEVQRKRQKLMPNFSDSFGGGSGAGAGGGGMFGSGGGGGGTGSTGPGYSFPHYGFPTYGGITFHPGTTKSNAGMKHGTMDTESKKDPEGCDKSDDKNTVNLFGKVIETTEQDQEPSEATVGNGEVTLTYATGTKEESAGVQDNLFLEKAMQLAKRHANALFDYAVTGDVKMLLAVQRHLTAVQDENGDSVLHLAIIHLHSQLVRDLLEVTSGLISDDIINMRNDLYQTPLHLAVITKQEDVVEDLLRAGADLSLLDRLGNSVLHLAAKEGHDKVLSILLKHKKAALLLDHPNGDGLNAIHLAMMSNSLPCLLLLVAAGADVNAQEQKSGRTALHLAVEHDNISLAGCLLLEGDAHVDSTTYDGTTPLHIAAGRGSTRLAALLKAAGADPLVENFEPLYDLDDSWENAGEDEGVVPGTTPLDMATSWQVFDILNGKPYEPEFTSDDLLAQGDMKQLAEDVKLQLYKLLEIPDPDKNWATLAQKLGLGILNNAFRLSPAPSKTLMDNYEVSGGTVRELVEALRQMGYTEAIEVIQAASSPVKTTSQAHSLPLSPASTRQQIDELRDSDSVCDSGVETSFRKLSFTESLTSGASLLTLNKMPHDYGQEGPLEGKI
Put plainly: Inhibition of NF-kappaB p50 subunit translocation from cytoplasm to nucleus in TNF-alpha-stimulated human Jurkat cells at 40 uM preincubated for 2 hrs followed by TNF-alpha challenge measured after 2 to 90 mins by Western blot analysis. The data set is classed as cell-based. An outline of the steps: (§4)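 JURKAT cells pretreated 2 h with 40 µM compound, then ± 20 ng/ml TNF-α for the indicated times. Cytoplasmic and nuclear fractions immunoblotted; loading and fraction purity checked with lamin B and α-tubulin. Blots representative of three independent experiments.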
For orientation: A western blot detects proteins with antibodies after separation by electrophoresis.

The subject of data set [6] is Jurkat. Description: Cytotoxicity against human Jurkat cells assessed as growth inhibition at 25 uM after 24 hrs by trypan blue exclusion assay. The data set is classed as functional, cell-based. The method in brief: as §1
In data set [7] the test system is Jurkat. Put plainly: Cytotoxicity against human Jurkat cells assessed as growth inhibition at 50 uM after 24 to 72 hrs by trypan blue exclusion assay. The data set is classed as functional, cell-based. The method in brief: as §1
For data set [8], the target named is T3, NF-kappa-B inhibitor alpha (Homo sapiens) (UniProt P25963).
T3 sequence (whole entry): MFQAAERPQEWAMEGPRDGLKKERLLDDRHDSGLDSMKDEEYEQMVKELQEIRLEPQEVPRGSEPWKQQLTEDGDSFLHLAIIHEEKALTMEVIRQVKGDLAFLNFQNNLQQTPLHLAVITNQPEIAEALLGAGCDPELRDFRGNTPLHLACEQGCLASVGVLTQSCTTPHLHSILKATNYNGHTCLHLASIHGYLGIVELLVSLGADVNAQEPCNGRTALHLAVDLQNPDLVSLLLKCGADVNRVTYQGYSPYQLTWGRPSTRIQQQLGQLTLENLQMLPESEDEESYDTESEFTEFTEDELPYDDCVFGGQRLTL
Put plainly: Inhibition of IkappaB-alpha degradation in TNF-alpha-stimulated human Jurkat cells at 40 uM preincubated for 2 hrs followed by TNF-alpha challenge measured after 2 to 90 mins by Western blot analysis. It counts as cell-based. An outline of the steps: as §4

Data set [9] has as its target Transcription factor p65 (Homo sapiens) (UniProt Q04206). Put plainly: Inhibition of NF-kappaB p65 subunit translocation from cytoplasm to nucleus in TNF-alpha-stimulated human Jurkat cells at 40 uM preincubated for 2 hrs followed by TNF-alpha challenge measured after 2 to 90 mins by Western blot analysis. It counts as cell-based. The method in brief:
as §4

The target of data set [10] is T1, Nuclear factor NF-kappa-B complex (Homo sapiens). Description: Inhibition of NF-kappaB transactivation in TNF-alpha-stimulated human Jurkat cells preincubated for 2 hrs followed by TNF-alpha challenge measured after 6 hrs by dual luciferase reporter gene assay. The data set is classed as cell-based. An outline of the steps: (§5)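 Cells co-transfected with 5 µg of a firefly luciferase reporter carrying five consensus NF-κB sites plus 5 µg of a Renilla TK control plasmid. 24 h later, compound for 2 h, then ± 20 ng/ml TNF-α for 6 h more. Firefly:Renilla ratio, TNF-α-only cells set to 100%. Three independent measurements in quadruplicate.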

The subject of another data set is PBMC. Description: Cytotoxicity against human PBMC assessed as effect on cell viability at >100 uM after 24 to 48 hrs by trypan blue exclusion assay. It counts as cell-based. The method in brief:
as §1

In data set [11] the test system is Jurkat. Description: Cell cycle arrest in human Jurkat cells assessed as accumulation at G0/G1 phase at 50 uM at 8 hrs by propidium iodide staining-based flow cytometric analysis. The data set is classed as functional. An outline of the steps: as §2
The target of data set [12] is T1, Nuclear factor NF-kappa-B complex (Homo sapiens). Put plainly: Inhibition of NF-kappaB transactivation in TNF-alpha-stimulated human K562 cells preincubated for 2 hrs followed by TNF-alpha challenge measured after 6 hrs by dual luciferase reporter gene assay. It counts as cell-based. An outline of the steps: as §5
Data set [13] has the same target. Put plainly: Inhibition of NF-kappaB in human K562 cells assessed as reduction of TNF-alpha-induced ICAM1 mRNA expression preincubated for 2 hrs followed by TNF-alpha challenge measured after 6 hrs by qRT-PCR analysis. The data set is classed as cell-based. An outline of the steps: as §3
For data set [14] the target is unchanged. Description: Inhibition of NF-kappaB transactivation in TNF-alpha-stimulated human K562 cells at 10 to 100 uM preincubated for 2 hrs followed by TNF-alpha challenge measured after 6 hrs by dual luciferase reporter gene assay. It counts as cell-based. An outline of the steps: as §5
Another data set deals with K562. Put plainly: Cytotoxicity against human K562 cells assessed as growth inhibition at 10 to 100 uM after 24 to 72 hrs by trypan blue exclusion assay. The data set is classed as functional, cell-based. An outline of the steps: as §1

Calls of active or inactive are those of the source. The rule behind the calls is not given here.

T1 sequence (Q00653 whole entry, looked up, one chain of several): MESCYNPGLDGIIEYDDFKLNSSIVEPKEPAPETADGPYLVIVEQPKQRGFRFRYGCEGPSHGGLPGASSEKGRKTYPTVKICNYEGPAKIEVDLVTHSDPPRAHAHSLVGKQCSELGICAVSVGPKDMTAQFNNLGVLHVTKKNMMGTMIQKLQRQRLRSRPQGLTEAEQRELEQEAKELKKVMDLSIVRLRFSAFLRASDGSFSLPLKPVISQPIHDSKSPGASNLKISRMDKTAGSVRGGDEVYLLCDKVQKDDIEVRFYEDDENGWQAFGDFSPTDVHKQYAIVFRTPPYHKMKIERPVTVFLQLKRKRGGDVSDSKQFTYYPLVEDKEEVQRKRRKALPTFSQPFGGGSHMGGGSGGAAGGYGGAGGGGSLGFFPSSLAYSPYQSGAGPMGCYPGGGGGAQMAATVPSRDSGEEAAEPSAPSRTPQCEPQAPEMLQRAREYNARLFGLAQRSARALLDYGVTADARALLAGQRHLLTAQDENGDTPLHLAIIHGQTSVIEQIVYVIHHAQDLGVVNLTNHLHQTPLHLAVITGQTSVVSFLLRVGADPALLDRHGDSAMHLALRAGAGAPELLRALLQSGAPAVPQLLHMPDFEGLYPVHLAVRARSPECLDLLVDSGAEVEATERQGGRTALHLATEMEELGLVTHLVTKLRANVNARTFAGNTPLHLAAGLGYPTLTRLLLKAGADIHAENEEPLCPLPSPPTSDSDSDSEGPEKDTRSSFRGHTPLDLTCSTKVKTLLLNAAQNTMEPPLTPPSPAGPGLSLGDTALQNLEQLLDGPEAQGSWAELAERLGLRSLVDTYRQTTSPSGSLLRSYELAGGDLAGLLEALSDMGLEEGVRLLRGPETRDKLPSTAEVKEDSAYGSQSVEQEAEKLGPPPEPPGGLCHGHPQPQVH
T1 sequence (Q04206 whole entry, looked up, one chain of several): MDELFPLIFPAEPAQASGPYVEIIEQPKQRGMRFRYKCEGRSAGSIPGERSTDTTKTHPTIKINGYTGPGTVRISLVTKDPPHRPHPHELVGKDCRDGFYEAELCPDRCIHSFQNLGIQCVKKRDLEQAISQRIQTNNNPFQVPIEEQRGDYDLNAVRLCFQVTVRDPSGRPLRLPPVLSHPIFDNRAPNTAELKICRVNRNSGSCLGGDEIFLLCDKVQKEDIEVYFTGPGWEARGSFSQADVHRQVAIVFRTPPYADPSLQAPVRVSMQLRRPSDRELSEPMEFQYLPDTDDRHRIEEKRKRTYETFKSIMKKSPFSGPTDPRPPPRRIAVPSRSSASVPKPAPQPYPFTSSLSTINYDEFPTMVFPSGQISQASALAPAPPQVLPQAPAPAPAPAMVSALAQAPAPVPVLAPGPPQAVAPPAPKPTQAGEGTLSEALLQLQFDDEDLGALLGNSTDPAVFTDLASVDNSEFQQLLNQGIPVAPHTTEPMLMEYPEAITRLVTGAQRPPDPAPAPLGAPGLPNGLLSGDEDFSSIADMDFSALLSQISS
Sequence of Transcription factor p65 (Homo sapiens) (Q04206 whole entry): as the sequence (Q04206 whole entry, looked up, one chain of several) above

With `O=C(CC(c1c(O)c2ccccc2oc1=O)c1c(O)c2ccccc2oc1=O)c1ccccc1O`, the outcome (in the data set on Jurkat [1]; in data set [3]; in the data set on Jurkat [11]) was Active. For the same compound, the “growth inhibition (GI)” value in the data set on Jurkat [2], with K652, in the data set with Jurkat [6] and in the data set with Jurkat [7] was “Active” throughout. For the same compound, the inhibition result in [4], in data set [10], in data set [12] and in data set [13] was “Dose-dependent effect” each time. Also, the inhibition result in data set [5], in data set [8] and in [9] was “Active” in each case. Further, the Activity entry in the data set with PBMC is reported as “Non-toxic”.

With `CCC(=O)c1ccccc1O`, the inhibition entry in [14] was “inactive”. Besides, in the data set with K562, the “growth inhibition (GI)” value is “inactive”.

As for `O=c1cc(O)c2ccccc2o1`, in [14], the inhibition result was “inactive”. In addition, the “growth inhibition (GI)” value in the data set with K562 was “inactive”.
